≈ marks a conversion by molar mass, not a printed value. Each block holds one molecule with its values, some of them ahead of it. Calls of active or inactive are those of the source. The calls are words filed in the database; no cut-off is given here.
Tests used:
[1] = Water-lipid distribution coefficient, log D of the compound at pH 7.4; type: physicochemical
[2] = Lipid accumulation ratio of the compound; type: physicochemical
Outline: (§1)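 Calculated rather than measured. VAR: predicted trapping in acidic digestive vacuole from pH-dependent water/lipid distribution (log D). LAR: expected fraction concentrating in the vacuole's lipid component.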

[3] = Vacuolar accumulation ratio of the compound; type: ADME; outline: as §1
[4] = test system: Plasmodium falciparum; test: Antiplasmodial activity against chloroquine-resistant ring stage Plasmodium falciparum W2 infected in human RBC after 48 hrs by flow cytometric analysis; type: functional, organism-based; settings: W2, 48 h
Outline: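 Ring-stage W2 parasites at 1% in human erythrocytes, synchronized with 5% sorbitol. Incubated with compound 48 h at 37 °C in RPMI-1640 with 25 mM HEPES pH 7.4, 10% heat-inactivated human serum (or 0.5% Albumax/2% human serum) and hypoxanthine, under 3% O₂/5% CO₂/[…]. Cells fixed in 2% formaldehyde, stained in PBS with NH₄Cl, 0.1% Triton X-100 and 1 nM YOYO-1, then counted by flow cytometry.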

[5] = Selectivity index, ratio of EC50 for HEK293T cells to IC50 for chloroquine-resistant ring stage Plasmodium falciparum W2; type: functional, HEK-293T
[6] = Inhibition of hemozoin-like crystal formation up to 1 mM after 5 days; type: functional
Outline: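 Hemozoin-like crystal stock suspension sonicated 3 min and diluted in fresh broth medium. Compounds in wells at 0–1000 final concentration after 0.22 filtration. Incubated at 37 °C, 5% CO₂, 5 days, then scored for presence or absence of crystal growth. Triplicate.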

[7] = Water-lipid distribution coefficient, log D of the compound at pH 5.2; type: physicochemical
[8] = test system: HEK-293T; test: Cytotoxicity against HEK293T cells after 48 hrs by MTT assay; type: cell-based; settings: Homo sapiens
[9] = test system: Plasmodium falciparum; test: Inhibition of Plasmodium falciparum falcipain-2 up to 50 uM
[10] = test system: Plasmodium falciparum; test: Antimalarial activity against chloroquine-resistant ring stage Plasmodium falciparum Dd2 infected in human erythrocytes after 48 hrs by SYBR Green I staining-based isobologram method in presence of chloroquine; type: functional
Outline: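 Fixed-ratio isobologram: IC50s of each drug alone found first, then 2-fold dilution dose-response series at IC50 ratios 5:0, 4:1, 3:2, 2:3, 1:4, 0:5. Early ring-stage parasitized erythrocytes at 1% parasitaemia, 3% haematocrit, triplicate wells, 48 h at 37 °C. Growth read by SYBR Green I fluorescence, nonlinear regression. Interaction from sum of FICs (IC50 in combination/IC50 alone).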

[11] = Inhibition of hemozoin-like crystal formation after 5 days; type: functional; settings: 120 h
Outline: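 Hemozoin-like crystal stock suspension sonicated 3 min, diluted in fresh broth. Compounds 0.22-filtered, then added across a 0–1000 final range. Incubated 37 °C, 5% CO2 for 5 days, scored for presence or absence of crystal growth. Triplicate.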

[12] = Inhibition of Plasmodium falciparum falcipain-2

SMILES: CCN(CC)Cc1c(O)ccc2c1O/C(=C\c1ccccc1)C2=O
logD [1]: 1.79 | Ratio [2]: 62 | Ratio [3]: 156 | IC50 [4]: 3.47 µM | Selectivity Index [5]: >29 | inhibition [6]: inactive | logD [7]: -0.4 | EC50 [8]: > 100 µM

SMILES: O=C1/C(=C/c2ccc(F)cc2F)Oc2ccccc21
IC50 [4]: > 10 µM | Selectivity Index [5]: >10 | inhibition [9]: inactive | EC50 [8]: > 100 µM

SMILES: O=C1/C(=C/c2ccccc2)Oc2c1ccc(O)c2CN1CCOCC1
logD [1]: 2.42 | Ratio [2]: 265 | Ratio [3]: 17.2 | IC50 [4]: 3.34 µM | CI [10]: 1.06 | Selectivity Index [5]: >30 | inhibition [6]: inactive | logD [7]: 1.19 | EC50 [8]: > 100 µM

SMILES: COc1cccc2c1O/C(=C\c1ccccc1)C2=O
IC50 [4]: > 10 µM | Selectivity Index [5]: >10 | inhibition [9]: inactive | EC50 [8]: > 100 µM

SMILES: COc1cccc2c1O/C(=C\c1ccc(F)cc1F)C2=O
IC50 [4]: > 10 µM | Selectivity Index [5]: >10 | inhibition [9]: inactive | EC50 [8]: > 100 µM

SMILES: O=C1/C(=C/c2ccc(Cc3ccccc3)cc2)Oc2ccccc21
IC50 [4]: 7.34 µM | Selectivity Index [5]: >12 | inhibition [9]: inactive | EC50 [8]: 87 µM

SMILES: O=C1/C(=C/c2cccc(-c3ccc(Cl)cc3)c2)Oc2ccccc21
IC50 [4]: > 10 µM | Selectivity Index [5]: >10 | inhibition [9]: inactive | EC50 [8]: > 100 µM

SMILES: CN1CCN(Cc2c(O)ccc3c2O/C(=C\c2ccccc2)C3=O)CC1
logD [1]: 1.02 | Ratio [2]: 10.6 | Ratio [3]: 22589 | IC50 [4]: 4.01 µM | Selectivity Index [5]: >25 | inhibition [6]: inactive | logD [7]: -3.33 | EC50 [8]: > 100 µM

SMILES: O=C1/C(=C/c2ccccc2)Oc2cc(-c3ccccc3)ccc21
IC50 [4]: > 10 µM | Selectivity Index [5]: >10 | inhibition [9]: inactive | EC50 [8]: > 100 µM

SMILES: O=C1/C(=C/c2ccc(Cl)cc2Cl)Oc2cc(O)ccc21
IC50 [4]: > 10 µM | Selectivity Index [5]: >10 | inhibition [9]: inactive | EC50 [8]: > 100 µM

MIC [11]: 125 µM (≈ 40 µg/mL)
SMILES: CCN(CC)CCCC(C)Nc1ccnc2cc(Cl)ccc12 (centres undefined) [CHLOROQUINE]

SMILES: Nc1ccc(-c2ccc(/C=C3\Oc4ccccc4C3=O)cc2)cn1
logD [1]: 3.67 | Ratio [2]: 4643 | Ratio [3]: 9.2 | IC50 [4]: 3.7 µM | Selectivity Index [5]: >27 | inhibition [6]: inactive | logD [7]: 2.7 | inhibition [9]: inactive | EC50 [8]: > 100 µM

SMILES: O=C1/C(=C/c2ccccc2)Oc2c1ccc(O)c2CN1CCCCC1
logD [1]: 2.04 | Ratio [2]: 110 | Ratio [3]: 155 | IC50 [4]: 1.18 µM | Selectivity Index [5]: >85 | inhibition [6]: inactive | logD [7]: -0.15 | EC50 [8]: > 100 µM

SMILES: O=C1/C(=C/c2ccccc2)Oc2cc(-c3ccc(F)cc3)ccc21
IC50 [4]: > 10 µM | Selectivity Index [5]: >10 | inhibition [9]: inactive | EC50 [8]: > 100 µM

SMILES: CN(C)c1ccc(/C=C2\Oc3ccccc3C2=O)cc1
IC50 [4]: 7.99 µM | Selectivity Index [5]: >13 | inhibition [9]: inactive | EC50 [8]: > 100 µM

SMILES: O=C1/C(=C/c2ccc(F)cc2F)Oc2cc(O)ccc21
IC50 [4]: > 10 µM | Selectivity Index [5]: >10 | inhibition [9]: inactive | EC50 [8]: > 100 µM

SMILES: COc1cc(/C=C2\Oc3c(OC)cccc3C2=O)cc(OC)c1OC
IC50 [4]: > 10 µM | Selectivity Index [5]: >10 | inhibition [9]: inactive | EC50 [8]: > 100 µM

SMILES: COc1cc(/C=C2\Oc3cc(O)ccc3C2=O)cc(OC)c1OC
IC50 [4]: > 10 µM | Selectivity Index [5]: >10 | inhibition [9]: inactive | EC50 [8]: > 100 µM

SMILES: O=C1/C(=C/c2cccc(-c3ccccc3)c2)Oc2ccccc21
IC50 [4]: 5.21 µM | Selectivity Index [5]: >19 | inhibition [9]: inactive | EC50 [8]: > 100 µM

SMILES: Cc1ccc(Oc2ccc(/C=C3\Oc4ccccc4C3=O)cc2)cc1
IC50 [4]: > 10 µM | Selectivity Index [5]: >10 | inhibition [9]: inactive | EC50 [8]: > 100 µM

SMILES: O=C1/C(=C/c2ccc(-c3ccccc3)cc2)Oc2ccccc21
IC50 [4]: > 10 µM | Selectivity Index [5]: >10 | inhibition [9]: inactive | EC50 [8]: > 100 µM

SMILES: O=C1/C(=C/c2ccc(Cl)cc2Cl)Oc2ccccc21
IC50 [4]: > 10 µM | Selectivity Index [5]: <6.8 | inhibition [9]: inactive | EC50 [8]: 68 µM

SMILES: O=C1/C(=C/c2ccc(-c3cnc4ccccc4c3)cc2)Oc2ccccc21
logD [1]: 5.16 | Ratio [2]: 144366 | Ratio [3]: 1.19 | IC50 [4]: 6.59 µM | Selectivity Index [5]: >15 | logD [7]: 5.08 | inhibition [9]: inactive | EC50 [8]: > 100 µM

SMILES: O=C1/C(=C/c2ccc(Oc3ccc(Cl)cc3)cc2)Oc2ccccc21
IC50 [4]: > 10 µM | Selectivity Index [5]: >10 | inhibition [9]: inactive | EC50 [8]: > 100 µM

SMILES: O=C1/C(=C/c2ccc(-c3ccc(Cl)cc3)cc2)Oc2ccccc21
IC50 [4]: > 10 µM | Selectivity Index [5]: >10 | inhibition [9]: inactive | EC50 [8]: > 100 µM

SMILES: Nc1ccc(-c2cccc(/C=C3\Oc4ccccc4C3=O)c2)cn1
logD [1]: 3.67 | Ratio [2]: 4643 | Ratio [3]: 9.2 | IC50 [4]: 2.56 µM | Selectivity Index [5]: >31 | inhibition [6]: inactive | logD [7]: 2.7 | inhibition [9]: inactive | EC50 [8]: 79 µM

SMILES: O=C1/C(=C/c2ccc(Oc3ccc(Cl)cc3)cc2)Oc2cc(O)ccc21
IC50 [4]: 9.88 µM | Selectivity Index [5]: >1 | inhibition [9]: inactive | EC50 [8]: 12 µM

SMILES: CN(C)c1ccc(/C=C2\Oc3cc(O)ccc3C2=O)cc1
IC50 [4]: > 10 µM | Selectivity Index [5]: >10 | inhibition [9]: inactive | EC50 [8]: > 100 µM

SMILES: O=C1/C(=C/c2ccc(Nc3ccccc3)cc2)Oc2ccccc21
IC50 [4]: 8.59 µM | Selectivity Index [5]: >12 | inhibition [9]: inactive | EC50 [8]: > 100 µM

SMILES: O=C1/C(=C/c2ccc(Br)cc2)Oc2ccccc21
IC50 [4]: 3.21 µM | Selectivity Index [5]: >31 | inhibition [9]: inactive | EC50 [8]: > 100 µM

SMILES: O=C1/C(=C/c2cccc(Br)c2)Oc2ccccc21
IC50 [4]: 4.7 µM | Selectivity Index [5]: >21 | inhibition [9]: inactive | EC50 [8]: > 100 µM

SMILES: O=C1/C(=C/c2ccccc2)Oc2ccccc21 [(Z)-AURONE]
IC50 [4]: > 10 µM | Selectivity Index [5]: >10 | inhibition [9]: inactive | EC50 [8]: > 100 µM

SMILES: O=C1/C(=C/c2cccc(Cc3ccccc3)c2)Oc2ccccc21
IC50 [4]: 2.31 µM | Selectivity Index [5]: >31 | inhibition [9]: inactive | EC50 [8]: 71 µM

SMILES: Cc1ccc(Oc2ccc(/C=C3\Oc4cc(O)ccc4C3=O)cc2)cc1
IC50 [4]: 5.84 µM | Selectivity Index [5]: >16 | inhibition [9]: inactive | EC50 [8]: 95 µM

SMILES: O=C1/C(=C/c2ccccc2)Oc2cc(O)ccc21
IC50 [4]: > 10 µM | Selectivity Index [5]: >10 | inhibition [9]: inactive | EC50 [8]: > 100 µM

SMILES: O=Cc1ccc(-c2cccc(/C=C3\Oc4ccccc4C3=O)c2)cc1
IC50 [4]: > 10 µM | Selectivity Index [5]: >10 | inhibition [9]: inactive | EC50 [8]: > 100 µM

SMILES: Nc1ccc(-c2ccc3c(c2)O/C(=C\c2ccccc2)C3=O)cn1
logD [1]: 5.18 | Ratio [2]: 150233 | Ratio [3]: 9.2 | IC50 [4]: 3.03 µM | Selectivity Index [5]: >33 | inhibition [6]: inactive | logD [7]: 4.21 | inhibition [9]: inactive | EC50 [8]: > 100 µM

SMILES: COc1cc(/C=C2\Oc3ccccc3C2=O)cc(OC)c1OC
IC50 [4]: > 10 µM | Selectivity Index [5]: >10 | inhibition [9]: inactive | EC50 [8]: > 100 µM

SMILES: O=C1/C(=C/c2ccc(-c3ccc(F)cc3)cc2)Oc2ccccc21
IC50 [4]: > 10 µM | Selectivity Index [5]: >10 | inhibition [9]: inactive | EC50 [8]: > 100 µM

SMILES: O=Cc1ccc(-c2ccc(/C=C3\Oc4ccccc4C3=O)cc2)cc1
IC50 [4]: > 10 µM | Selectivity Index [5]: >10 | inhibition [9]: inactive | EC50 [8]: > 100 µM

SMILES: COc1cccc2c1O/C(=C\c1ccc(Cl)cc1Cl)C2=O
IC50 [4]: 4.8 µM | Selectivity Index [5]: >21 | IC50 [12]: 18.6 µM | EC50 [8]: > 100 µM

SMILES: O=C1/C(=C/c2cccc(-c3ccc(F)cc3)c2)Oc2ccccc21
IC50 [4]: 4.41 µM | Selectivity Index [5]: >23 | inhibition [9]: inactive | EC50 [8]: > 100 µM

SMILES: O=C1/C(=C/c2ccccc2Br)Oc2ccccc21
IC50 [4]: > 10 µM | Selectivity Index [5]: >10 | inhibition [9]: inactive | EC50 [8]: > 100 µM

SMILES: O=C1/C(=C/c2ccc(NCc3ccccc3)cc2)Oc2ccccc21
IC50 [4]: 5 µM | Selectivity Index [5]: >20 | inhibition [9]: inactive | EC50 [8]: > 100 µM
